Laboratory results taken from ChEMBL document CHEMBL1772969, “Synthesis, structure-activity relationship, and antimalarial activity of ureas and thioureas of 15-membered azalides” (J Med Chem, 2011).
Active and inactive are the calls of the source. The rule behind the calls is not given here.

How the values were obtained:
[1] = test system: Plasmodium falciparum; test: Antimalarial activity against chloroquine-sensitive Plasmodium falciparum D6 after 48 hrs by [3H]hypoxanthine incorporation assay; format: functional, organism-based
Outline: (§1)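 [3H]hypoxanthine incorporation assay (Desjardins method, Milhous modification) with 48 h drug exposure. Compounds and controls were 2-fold diluted across 11 concentrations. IC50 was fitted by nonlinear logistic dose-response. Values are averaged where multiple results were generated, with relative errors usually <30%.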

[2] = Oral bioavailability in Sprague-Dawley rat at 30 mg/kg; format: ADME, organism-based; conditions: in vivo
Outline: (§2)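 Male Sprague-Dawley rats (250–300 g), crossover design. Dosed 10 mg/kg iv, then 2-day washout, then 30 mg/kg oral (free base equivalent), formulated in 1%/20% Encapsin (w/v) and saline. Blood sampled up to 24 h and analysed by LC-MS/MS. Clearance and terminal-phase Vd based on blood concentration.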

[3] = Apparent volume of distribution during terminal phase in Sprague-Dawley rat at 10 mg/kg, iv and 30 mg/kg, po; format: ADME, organism-based; conditions: in vivo, read-out: Vz/F; outline: as §2
[4] = Half life in Sprague-Dawley rat at 10 mg/kg, iv and 30 mg/kg, po; format: ADME, organism-based; conditions: in vivo; outline: as §2
[5] = Half life in human liver microsomes at 1 uM by LCMS analysis; format: ADME, Microsome
Outline: (§3)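 Compound at 1 μM final with 0.5 mg/mL pooled human or mouse liver microsomes, 1.3 mM NADP, 3.3 mM MgCl₂, 0.1 M PBS pH 7.4. Reaction started with 1 U/mL G6PD, shaken at 37 °C. Aliquots quenched with cold acetonitrile at 0, 10, 20, 30 and 60 min and quantified by LCMS. t₁/₂ taken from log plot of total ion chromatogram area remaining.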

[6] = Blood clearance in Sprague-Dawley rat at 10 mg/kg, iv and 30 mg/kg, po; format: ADME, organism-based; conditions: whole blood; outline: as §2
[7] = test system: Plasmodium falciparum; test: Antimalarial activity against multidrug-resistant Plasmodium falciparum TM91C235 after 48 hrs by [3H]hypoxanthine incorporation assay; format: functional, organism-based; outline: as §1
[8] = test system: HepG2; test: Cytotoxicity against human HepG2 cells after 1 to 4 hrs by MTS assay; format: cell-based
Outline: (§4)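 HepG2 and THP-1 cells grown in RPMI 1640 with 10% FBS at 37 °C, 5% CO₂, and passaged twice weekly. Compounds applied as continuous exposure. Viability read by MTS reagent, 1–4 h incubation, absorbance at 490 nm; IC₅₀ derived.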

[9] = test system: THP-1; test: Cytotoxicity against human THP1 cells after 1 to 4 hrs by MTS assay; format: cell-based; outline: as §4
[10] = Half life in mouse liver microsomes at 1 uM by LCMS analysis; format: ADME, Microsome; outline: as §3
[11] = test system: Plasmodium berghei; test: Antiplasmodial activity against Plasmodium berghei KBG-173 infected in sc dosed mouse administered bid for 3 days; format: functional
Outline: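 Male mice (24-30 g) were infected ip with 5 × 10⁶ P. berghei KBG-173-infected erythrocytes. Drug suspended in palm/peanut oil was given sc twice daily on days 3-5 post-infection at 160, 40 or 10 mg/kg per dose, 0.01 mL/g, in groups of 4-5. Blood films were taken day 6, then biweekly to day 31. Mice smear-negative on day 31 were counted cured. CD50 is the daily dose curing 50%.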

[12] = test system: Plasmodium falciparum; test: Antimalarial activity against chloroquine/pyrimethamine-resistant Plasmodium falciparum W2 after 48 hrs by [3H]hypoxanthine incorporation assay; format: functional, organism-based; outline: as §1
[13] = test system: Plasmodium berghei; test: Antiplasmodial activity against Plasmodium berghei KBG-173 infected in mouse assessed as mouse without parasitemia at 60 mg/kg, sc bid for 3 days measured on day 31; format: functional, organism-based; parameters: dose 60 mg/kg
Outline: (§5)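 P. berghei KBG-173: 5 × 10⁶ infected erythrocytes injected intraperitoneally into male mice (24–30 g); parasitemia 1.0–3.7% by day 3. Oil suspension given subcutaneously twice daily at 160, 40 or 10 mg/kg on days 3–5 postinfection (totals 960/240/60 mg/kg); 4–5 mice per group. Blood films on day 6, then biweekly to day 31; film-negative on day 31 counted as cured.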

[14] = test system: Plasmodium berghei; test: Antiplasmodial activity against Plasmodium berghei KBG-173 infected in mouse assessed as mouse without parasitemia at 240 mg/kg, sc bid for 3 days measured on day 31; format: functional, organism-based; parameters: dose 240 mg/kg; outline: as §5
[15] = test system: Plasmodium berghei; test: Antiplasmodial activity against Plasmodium berghei KBG-173 infected in mouse assessed as mouse without parasitemia at 960 mg/kg, sc bid for 3 days measured on day 31; format: functional, organism-based; parameters: dose 960 mg/kg; outline: as §5

Structure (SMILES) | IC50 [1] | bioavailability [2] | Vd/F [3] | half-life [4] | half-life at 1 µM [5] | clearance [6] | IC50 [7] | IC50 [8] | IC50 [9] | half-life at 1 µM [10] | CD50 [11] | IC50 [12] | Activity [13] | Activity [14] | Activity [15]
CC[C@H]1OC(=O)[C@H](C)[C@@H](O[C@H]2C[C@@](C)(OC)[C@@H](O)[C@H](C)O2)[C@H](C)[C@@H](O[C@@H]2O[C@H](C)C[C@H](N(C)C)[C@H]2O)[C@](C)(O)C[C@@H](C)CN(CCCNC(=S)NCc2ccccc2)[C@H](C)[C@@H](O)[C@]1(C)O | 0.257 µM | 3.4% | 10.4 L/kg | 30 h | > 2 h | 4 mL/min/kg | 0.156 µM | > 50 µM | 47 µM | > 2 h | 285 mg/kg | 0.121 µM | – | – | –
CC[C@H]1OC(=O)[C@H](C)[C@@H](O[C@H]2C[C@@](C)(OC)[C@@H](O)[C@H](C)O2)[C@H](C)[C@@H](O[C@@H]2O[C@H](C)C[C@H](N(C)C)[C@H]2O)[C@](C)(O)C[C@@H](C)CN(CCCNC(=S)NCCCc2ccccc2)[C@H](C)[C@@H](O)[C@]1(C)O | 0.107 µM | 1.3% | 2.6 L/kg | 13.4 h | > 2 h | 2.3 mL/min/kg | 0.082 µM | 22 µM | 15 µM | > 2 h | 780 mg/kg | 0.085 µM | inactive | – | –
CC[C@H]1OC(=O)[C@H](C)[C@@H](O[C@H]2C[C@@](C)(OC)[C@@H](O)[C@H](C)O2)[C@H](C)[C@@H](O[C@@H]2O[C@H](C)C[C@H](N(C)C)[C@H]2O)[C@](C)(O)C[C@@H](C)CN(CCCN(CCC#N)C(=S)NCCCc2ccccc2)[C@H](C)[C@@H](O)[C@]1(C)O | 0.179 µM | 21% | 31.7 L/kg | 15.2 h | > 2 h | 24.5 mL/min/kg | 0.062 µM | 9 µM | 5 µM | > 2 h | 800 mg/kg | 0.088 µM | inactive | inactive | –
CC[C@H]1OC(=O)[C@H](C)[C@@H](O[C@H]2C[C@@](C)(OC)[C@@H](O)[C@H](C)O2)[C@H](C)[C@@H](O[C@@H]2O[C@H](C)C[C@H](N(C)C)[C@H]2O)[C@](C)(O)C[C@@H](C)CN(CCCN(CCC#N)C(=S)NCc2ccccc2)[C@H](C)[C@@H](O)[C@]1(C)O | 0.204 µM | – | – | – | > 2 h | – | 0.126 µM | 44 µM | 11 µM | > 2 h | >960 mg/kg | 0.139 µM | – | – | –
CC[C@H]1OC(=O)[C@H](C)[C@@H](O[C@H]2C[C@@](C)(OC)[C@@H](O)[C@H](C)O2)[C@H](C)[C@@H](O[C@@H]2O[C@H](C)C[C@H](N(C)C)[C@H]2O)[C@](C)(O)C[C@@H](C)CN(CCCNC(=O)Nc2ccc3ccccc3c2)[C@H](C)[C@@H](O)[C@]1(C)O | 0.138 µM | – | – | – | > 2 h | – | 0.081 µM | 48 µM | 40 µM | > 2 h | >960 mg/kg | 0.127 µM | inactive | inactive | –
CC[C@H]1OC(=O)[C@H](C)[C@@H](O[C@H]2C[C@@](C)(OC)[C@@H](O)[C@H](C)O2)[C@H](C)[C@@H](O[C@@H]2O[C@H](C)C[C@H](N(C)C)[C@H]2O)[C@](C)(O)C[C@@H](C)CN(CCCNC(=S)NCCc2ccccc2)[C@H](C)[C@@H](O)[C@]1(C)O | 0.215 µM | – | – | – | > 2 h | – | 0.2 µM | 47 µM | 23 µM | > 2 h | 780 mg/kg | 0.167 µM | inactive | – | –
CC[C@H]1OC(=O)[C@H](C)[C@@H](O[C@H]2C[C@@](C)(OC)[C@@H](O)[C@H](C)O2)[C@H](C)[C@@H](O[C@@H]2O[C@H](C)C[C@H](N(C)C)[C@H]2O)[C@](C)(O)C[C@@H](C)CN(CCCNC(=O)NC(C)c2cccc3ccccc23)[C@H](C)[C@@H](O)[C@]1(C)O (some centres undefined) | 0.292 µM | – | – | – | > 2 h | – | 0.107 µM | > 50 µM | 46 µM | > 2 h | 397.5 mg/kg | 0.106 µM | – | inactive | Active
CC[C@H]1OC(=O)[C@H](C)[C@@H](O[C@H]2C[C@@](C)(OC)[C@@H](O)[C@H](C)O2)[C@H](C)[C@@H](O[C@@H]2O[C@H](C)C[C@H](N(C)C)[C@H]2O)[C@](C)(O)C[C@@H](C)CN(CCCN(CCC#N)C(=O)NC(C)c2cccc3ccccc23)[C@H](C)[C@@H](O)[C@]1(C)O (some centres undefined) | 0.2 µM | – | – | – | > 2 h | – | 0.097 µM | 48 µM | 40 µM | > 2 h | 510 mg/kg | 0.136 µM | – | inactive | –
CC[C@H]1OC(=O)[C@H](C)[C@@H](O[C@H]2C[C@@](C)(OC)[C@@H](O)[C@H](C)O2)[C@H](C)[C@@H](O[C@@H]2O[C@H](C)C[C@H](N(C)C)[C@H]2O)[C@](C)(O)C[C@@H](C)CN(CCCNC(=S)Nc2cccc3ccccc23)[C@H](C)[C@@H](O)[C@]1(C)O | 0.116 µM | – | – | – | > 2 h | – | 0.131 µM | 48 µM | 40 µM | > 2 h | 195 mg/kg | 0.155 µM | – | – | –
CC[C@H]1OC(=O)[C@H](C)[C@@H](O[C@H]2C[C@@](C)(OC)[C@@H](O)[C@H](C)O2)[C@H](C)[C@@H](O[C@@H]2O[C@H](C)C[C@H](N(C)C)[C@H]2O)[C@](C)(O)C[C@@H](C)CN(CCNC(=S)NCc2ccccc2)[C@H](C)[C@@H](O)[C@]1(C)O | 0.109 µM | – | – | – | > 2 h | – | 0.106 µM | 14 µM | 9 µM | > 2 h | – | 0.072 µM | – | – | –
CC[C@H]1OC(=O)[C@H](C)[C@@H](O[C@H]2C[C@@](C)(OC)[C@@H](O)[C@H](C)O2)[C@H](C)[C@@H](O[C@@H]2O[C@H](C)C[C@H](N(C)C)[C@H]2O)[C@](C)(O)C[C@@H](C)CN(CCNC(=S)Nc2ccccc2)[C@H](C)[C@@H](O)[C@]1(C)O | 0.183 µM | – | – | – | > 2 h | – | 0.113 µM | 48 µM | 16 µM | > 2 h | – | 0.443 µM | – | – | –
CC[C@H]1OC(=O)[C@H](C)[C@@H](O[C@H]2C[C@@](C)(OC)[C@@H](O)[C@H](C)O2)[C@H](C)[C@@H](O[C@@H]2O[C@H](C)C[C@H](N(C)C)[C@H]2O)[C@](C)(O)C[C@@H](C)CN(CCNC(=O)NCCc2ccccc2)[C@H](C)[C@@H](O)[C@]1(C)O | 0.546 µM | – | – | – | > 2 h | – | 0.243 µM | > 50 µM | 45 µM | > 2 h | – | 0.105 µM | – | – | –
CC[C@H]1OC(=O)[C@H](C)[C@@H](O[C@H]2C[C@@](C)(OC)[C@@H](O)[C@H](C)O2)[C@H](C)[C@@H](O[C@@H]2O[C@H](C)C[C@H](N(C)C)[C@H]2O)[C@](C)(O)C[C@@H](C)CN(CCN(CCC(N)=O)C(=O)Nc2ccc3ccccc3c2)[C@H](C)[C@@H](O)[C@]1(C)O | 0.19 µM | – | – | – | > 2 h | – | 0.039 µM | 13 µM | 7 µM | > 2 h | – | 0.062 µM | – | – | –
CC[C@H]1OC(=O)[C@H](C)[C@@H](O[C@H]2C[C@@](C)(OC)[C@@H](O)[C@H](C)O2)[C@H](C)[C@@H](O[C@@H]2O[C@H](C)C[C@H](N(C)C)[C@H]2O)[C@](C)(O)C[C@@H](C)CN(CCCNC(=O)Nc2cccc3ccccc23)[C@H](C)[C@@H](O)[C@]1(C)O | 0.215 µM | – | – | – | > 2 h | – | 0.131 µM | > 50 µM | > 50 µM | > 2 h | 150 mg/kg | 0.173 µM | – | – | –
